# From ChEMBL document CHEMBL5724801, “EUbOPEN Chemogenomics Library - Multiplex” (2024)
# Values joined by “and” are separate entries in the source; they are usually repeats but may differ in a detail not shown here. Equal entries are not always repeated.
# System: HEK-293T
# Experiment: Multiplex assay against HEK293T
# Type: toxicity, cell-based
# Conditions: human
# How it was run: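 Live cells carried four stains from seeding: Hoechst33342, BioTracker Green Microtubule Cytoskeleton Dye, MitoTracker Red and Annexin V Alexa Fluor 680. They were imaged on a CQ1 microscope at 37°C and 5% CO2 after compound addition. Using CellPathfinder machine-learning gating, cells were split into Hoechst high-intensity objects or normal cells, normal cells into healthy, pyknosed or fragmented nuclei, and pyknosed cells into mitotic or apoptotic; tubulin, mitochondrial-mass and membrane-permeability phenotypes are per cents of healthy-nucleus cells.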
# [1] = 12 h, 1 µM, compound concentration 1 uM
# [2] = 12 h, 10 µM, compound concentration 10 uM
# [3] = 24 h, 1 µM, compound concentration 1 uM
# [4] = 24 h, 10 µM, compound concentration 10 uM
# [5] = 48 h, 1 µM, compound concentration 1 uM
# [6] = 48 h, 10 µM, compound concentration 10 uM
compound,measurement,setting,value
O=C(Nc1cc(-c2ccccc2)nn1-c1ccccc1F)c1ccc([N+](=O)[O-])cc1,Population Apoptotic (%),[1],33% and 37%
same,Population Fragmented Nuclei (%),[1],7% and 6%
same,Population Healthy Nuclei (%),[1],78% and 83%
same,Population Hoechst High Intensity Objects (%),[1],9% and 6%
same,Population Membrane Permeable-Phenotype (%),[1],0%
same,Population Mitochondria Different-Phenotype (%),[1],31% and 48%
same,Population Mitotic Cells (%),[1],66% and 62%
same,Population Normal (%),[1],90% and 94%
same,Population Pyknosed Nuclei (%),[1],13% and 9%
same,Population Tubulin-Different-Phenotype (%),[1],19%
same,Total Cell Count,[1],402 and 417
same,Population Apoptotic (%),[2],37% and 44%
same,Population Fragmented Nuclei (%),[2],10% and 6%
same,Population Healthy Nuclei (%),[2],71% and 73%
same,Population Hoechst High Intensity Objects (%),[2],5% and 6%
same,Population Membrane Permeable-Phenotype (%),[2],0%
same,Population Mitochondria Different-Phenotype (%),[2],41% and 65%
same,Population Mitotic Cells (%),[2],62% and 55%
same,Population Normal (%),[2],94% and 93%
same,Population Pyknosed Nuclei (%),[2],17% and 20%
same,Population Tubulin-Different-Phenotype (%),[2],40% and 45%
same,Total Cell Count,[2],342 and 367
same,Population Apoptotic (%),[3],33% and 35%
same,Population Fragmented Nuclei (%),[3],8% and 12%
same,Population Healthy Nuclei (%),[3],78%
same,Population Hoechst High Intensity Objects (%),[3],4%
same,Population Membrane Permeable-Phenotype (%),[3],0% and 1%
same,Population Mitochondria Different-Phenotype (%),[3],21% and 31%
same,Population Mitotic Cells (%),[3],66% and 64%
same,Population Normal (%),[3],95%
same,Population Pyknosed Nuclei (%),[3],12% and 8%
same,Population Tubulin-Different-Phenotype (%),[3],17% and 16%
same,Total Cell Count,[3],481 and 530
same,Population Apoptotic (%),[4],15% and 22%
same,Population Fragmented Nuclei (%),[4],9% and 7%
same,Population Healthy Nuclei (%),[4],77% and 83%
same,Population Hoechst High Intensity Objects (%),[4],2% and 3%
same,Population Membrane Permeable-Phenotype (%),[4],0%
same,Population Mitochondria Different-Phenotype (%),[4],35% and 47%
same,Population Mitotic Cells (%),[4],84% and 77%
same,Population Normal (%),[4],97% and 96%
same,Population Pyknosed Nuclei (%),[4],13% and 8%
same,Population Tubulin-Different-Phenotype (%),[4],35% and 33%
same,Total Cell Count,[4],434 and 482
same,Population Apoptotic (%),[5],17% and 33%
same,Population Fragmented Nuclei (%),[5],13% and 17%
same,Population Healthy Nuclei (%),[5],79% and 74%
same,Population Hoechst High Intensity Objects (%),[5],3% and 2%
same,Population Membrane Permeable-Phenotype (%),[5],2%
same,Population Mitochondria Different-Phenotype (%),[5],14% and 15%
same,Population Mitotic Cells (%),[5],82% and 66%
same,Population Normal (%),[5],96% and 97%
same,Population Pyknosed Nuclei (%),[5],7%
same,Population Tubulin-Different-Phenotype (%),[5],9% and 11%
same,Total Cell Count,[5],893 and 799
same,Population Apoptotic (%),[6],22% and 20%
same,Population Fragmented Nuclei (%),[6],12% and 15%
same,Population Healthy Nuclei (%),[6],77%
same,Population Hoechst High Intensity Objects (%),[6],2% and 3%
same,Population Membrane Permeable-Phenotype (%),[6],2% and 1%
same,Population Mitochondria Different-Phenotype (%),[6],19% and 27%
same,Population Mitotic Cells (%),[6],77% and 79%
same,Population Normal (%),[6],97% and 96%
same,Population Pyknosed Nuclei (%),[6],9% and 6%
same,Population Tubulin-Different-Phenotype (%),[6],23% and 26%
same,Total Cell Count,[6],671 and 666
Cc1cc(C)cc(C(=O)NOCCCCCC(=O)NO)c1,Population Apoptotic (%),[1],7.89% and 11.48%
same,Population Fragmented Nuclei (%),[1],1.15% and 1.27%
same,Population Healthy Nuclei (%),[1],55.3% and 21.02%
same,Population Hoechst High Intensity Objects (%),[1],0% and 0.63%
same,Population Membrane Permeable-Phenotype (%),[1],0% and 9.09%
same,Population Mitochondria Different-Phenotype (%),[1],25.91% and 12.12%
same,Population Mitotic Cells (%),[1],92.11% and 88.52%
same,Population Normal (%),[1],100% and 99.37%
same,Population Pyknosed Nuclei (%),[1],43.55% and 77.71%
same,Population Tubulin-Different-Phenotype (%),[1],7.25% and 18.18%
same,Total Cell Count,[1],349 and 158
same,Population Apoptotic (%),[2],9.87% and 7.69%
same,Population Fragmented Nuclei (%),[2],3.28% and 1.65%
same,Population Healthy Nuclei (%),[2],51.34% and 26.92%
same,Population Hoechst High Intensity Objects (%),[2],0.3% and 0%
same,Population Membrane Permeable-Phenotype (%),[2],1.16% and 0%
same,Population Mitochondria Different-Phenotype (%),[2],29.65% and 12.24%
same,Population Mitotic Cells (%),[2],90.13% and 92.31%
same,Population Normal (%),[2],99.7% and 100%
same,Population Pyknosed Nuclei (%),[2],45.37% and 71.43%
same,Total Cell Count,[2],336 and 182
same,Population Apoptotic (%),[3],32.32% and 20.49%
same,Population Fragmented Nuclei (%),[3],0.99% and 2.29%
same,Population Healthy Nuclei (%),[3],74.57% and 28%
same,Population Hoechst High Intensity Objects (%),[3],0.25% and 0.57%
same,Population Membrane Permeable-Phenotype (%),[3],1.66% and 0%
same,Population Mitochondria Different-Phenotype (%),[3],25.5% and 16.33%
same,Population Mitotic Cells (%),[3],67.68% and 79.51%
same,Population Normal (%),[3],99.75% and 99.43%
same,Population Pyknosed Nuclei (%),[3],24.44% and 69.71%
same,Population Tubulin-Different-Phenotype (%),[3],17.88% and 30.61%
same,Total Cell Count,[3],406 and 176
same,Population Apoptotic (%),[4],24.32% and 10.53%
same,Population Fragmented Nuclei (%),[4],3.75% and 3.33%
same,Population Healthy Nuclei (%),[4],73.12% and 33.33%
same,Population Hoechst High Intensity Objects (%),[4],0%
same,Population Membrane Permeable-Phenotype (%),[4],0% and 1.67%
same,Population Mitotic Cells (%),[4],75.68% and 89.47%
same,Population Normal (%),[4],100%
same,Population Pyknosed Nuclei (%),[4],23.12% and 63.33%
same,Population Tubulin-Different-Phenotype (%),[4],4.27% and 1.67%
same,Total Cell Count,[4],320 and 180
same,Population Apoptotic (%),[5],23.33% and 32.22%
same,Population Fragmented Nuclei (%),[5],5.26% and 1.12%
same,Population Healthy Nuclei (%),[5],76.52% and 48.6%
same,Population Hoechst High Intensity Objects (%),[5],1% and 0%
same,Population Membrane Permeable-Phenotype (%),[5],1.59% and 2.3%
same,Population Mitochondria Different-Phenotype (%),[5],50.26% and 32.18%
same,Population Mitotic Cells (%),[5],76.67% and 67.78%
same,Population Normal (%),[5],99% and 100%
same,Population Pyknosed Nuclei (%),[5],18.22% and 50.28%
same,Total Cell Count,[5],499 and 179
same,Population Apoptotic (%),[6],30.43% and 28%
same,Population Fragmented Nuclei (%),[6],3.91% and 6.29%
same,Population Healthy Nuclei (%),[6],63.35% and 36.57%
same,Population Hoechst High Intensity Objects (%),[6],0.35% and 0.57%
same,Population Membrane Permeable-Phenotype (%),[6],3.37% and 0%
same,Population Mitotic Cells (%),[6],69.57% and 72%
same,Population Normal (%),[6],99.65% and 99.43%
same,Population Pyknosed Nuclei (%),[6],32.74% and 57.14%
same,Population Tubulin-Different-Phenotype (%),[6],7.87% and 17.19%
same,Total Cell Count,[6],282 and 176
NCCc1cn(S(=O)(=O)c2c(Cl)nc3sccn23)c2ccccc12.O=C(O)C(=O)O,Population Apoptotic (%),[1],37% and 52%
same,Population Fragmented Nuclei (%),[1],5% and 8%
same,Population Healthy Nuclei (%),[1],83% and 78%
same,Population Hoechst High Intensity Objects (%),[1],7% and 8%
same,Population Membrane Permeable-Phenotype (%),[1],0%
same,Population Mitochondria Different-Phenotype (%),[1],53% and 66%
same,Population Mitotic Cells (%),[1],62% and 47%
same,Population Normal (%),[1],92% and 91%
same,Population Pyknosed Nuclei (%),[1],11% and 13%
same,Population Tubulin-Different-Phenotype (%),[1],40% and 34%
same,Total Cell Count,[1],446 and 316
same,Population Apoptotic (%),[2],63% and 64%
same,Population Fragmented Nuclei (%),[2],8%
same,Population Healthy Nuclei (%),[2],49% and 67%
same,Population Hoechst High Intensity Objects (%),[2],22% and 25%
same,Population Membrane Permeable-Phenotype (%),[2],0%
same,Population Mitochondria Different-Phenotype (%),[2],96% and 97%
same,Population Mitotic Cells (%),[2],36% and 35%
same,Population Normal (%),[2],77% and 74%
same,Population Pyknosed Nuclei (%),[2],42% and 23%
same,Population Tubulin-Different-Phenotype (%),[2],88% and 82%
same,Total Cell Count,[2],292 and 209
same,Population Apoptotic (%),[3],33% and 41%
same,Population Fragmented Nuclei (%),[3],9% and 12%
same,Population Healthy Nuclei (%),[3],79% and 78%
same,Population Hoechst High Intensity Objects (%),[3],6% and 4%
same,Population Membrane Permeable-Phenotype (%),[3],1%
same,Population Mitochondria Different-Phenotype (%),[3],28% and 46%
same,Population Mitotic Cells (%),[3],66% and 58%
same,Population Normal (%),[3],93% and 95%
same,Population Pyknosed Nuclei (%),[3],11% and 8%
same,Population Tubulin-Different-Phenotype (%),[3],26% and 19%
same,Total Cell Count,[3],585 and 438
same,Population Apoptotic (%),[4],74% and 75%
same,Population Fragmented Nuclei (%),[4],14%
same,Population Healthy Nuclei (%),[4],37% and 62%
same,Population Hoechst High Intensity Objects (%),[4],34%
same,Population Membrane Permeable-Phenotype (%),[4],2%
same,Population Mitochondria Different-Phenotype (%),[4],83% and 95%
same,Population Mitotic Cells (%),[4],25% and 24%
same,Population Normal (%),[4],65%
same,Population Pyknosed Nuclei (%),[4],48% and 22%
same,Population Tubulin-Different-Phenotype (%),[4],44% and 76%
same,Total Cell Count,[4],310 and 195
same,Population Apoptotic (%),[5],23% and 47%
same,Population Fragmented Nuclei (%),[5],16% and 12%
same,Population Healthy Nuclei (%),[5],77% and 82%
same,Population Hoechst High Intensity Objects (%),[5],3% and 5%
same,Population Membrane Permeable-Phenotype (%),[5],0% and 1%
same,Population Mitochondria Different-Phenotype (%),[5],22% and 23%
same,Population Mitotic Cells (%),[5],76% and 52%
same,Population Normal (%),[5],96% and 94%
same,Population Pyknosed Nuclei (%),[5],6% and 5%
same,Population Tubulin-Different-Phenotype (%),[5],19% and 14%
same,Total Cell Count,[5],972 and 678
same,Population Apoptotic (%),[6],53% and 78%
same,Population Fragmented Nuclei (%),[6],27% and 19%
same,Population Healthy Nuclei (%),[6],24% and 47%
same,Population Hoechst High Intensity Objects (%),[6],62% and 47%
same,Population Membrane Permeable-Phenotype (%),[6],11% and 1%
same,Population Mitochondria Different-Phenotype (%),[6],74% and 75%
same,Population Mitotic Cells (%),[6],46% and 21%
same,Population Normal (%),[6],37% and 52%
same,Population Pyknosed Nuclei (%),[6],47% and 33%
same,Population Tubulin-Different-Phenotype (%),[6],55% and 52%
same,Total Cell Count,[6],294 and 212
